Results as given in ChEMBL document CHEMBL4765245 (Eur J Med Chem, 2020).
Structures can show the parent of a compound that is named as a salt.

Key:
HeLa = experiment: (§1) Cytotoxicity against human HeLa cells assessed as reduction in cell viability incubated for 72 hrs measured by crystal violet based micro plate reader method; conditions: hela, 72 h
How it was run: (§2)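 Two-day-old confluent HeLa Ohio monolayers exposed to half-log dilutions (100 μM downward) in 2% FCS medium for 72 h at 37 °C, 5% CO2. Cells fixed and stained with crystal violet/formalin, dye eluted with acidified citrate-ethanol, OD read at 550/630 nm. Viability expressed relative to six mock-treated controls; CC50 is the mean of at least 3 tests.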

Coxsackievirus B3 [1] = experiment: Antiviral activity against Coxsackievirus B3 Nancy infected in human HeLa cell line assessed as inhibition of virus-induced cytopathic effect measured after 48 hrs by crystal violet uptake assay; format: functional, organism-based
How it was run: (§3)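 HeLa Ohio monolayers, 2 days old and confluent, in MEM with 2% FCS. Serial half-log compound dilutions from 100 μM were added just before CVB3 infection. Activity was calculated per Pauwels against six cell and six virus controls; mean IC50 from ≥3 experiments.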

Coxsackievirus B3 [2] = experiment: Antiviral activity against wild type Coxsackievirus B3 97927 infected in human HeLa cell line assessed as inhibition of virus-induced cytopathic effect measured after 48 hrs by crystal violet uptake assay; format: functional, organism-based; conditions: read-out: IC50
How it was run: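 Coxsackievirus B3 infection of 2-day-old HeLa Ohio monolayers in 2% FCS medium. Half-log dilutions from 100 μM added just before infection; guanidine hydrochloride served as positive control. Antiviral activity calculated per Pauwels; IC50 is the mean of at least 3 separate tests.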

Coxsackievirus B3 [3] = experiment: Antiviral activity against pleconaril-resistant Coxsackievirus B3 97927 11207K/I1092 mutant infected in human HeLa cell line assessed as inhibition of virus-induced cytopathic effect measured after 48 hrs by crystal violet uptake assay; format: functional, organism-based; how it was run: as §3
Coxsackievirus B3 [4] = experiment: Antiviral activity against pleconaril-resistant Coxsackievirus B3 97927 11207M/I1092 mutant infected in human HeLa cell line assessed as inhibition of virus-induced cytopathic effect measured after 48 hrs by crystal violet uptake assay; format: functional, organism-based; how it was run: as §3
Coxsackievirus B3 [5] = experiment: Antiviral activity against pleconaril-resistant Coxsackievirus B3 97927 11207T/I1092 mutant infected in human HeLa cell line assessed as inhibition of virus-induced cytopathic effect measured after 48 hrs by crystal violet uptake assay; format: functional, organism-based; how it was run: as §3
rhinovirus A2 = experiment: Antiviral activity against Rhinovirus A2 infected in human HeLa cell line assessed as inhibition of virus-induced cytopathic effect measured after 72 hrs by crystal violet uptake assay; format: functional, organism-based
How it was run: (§4)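 HeLa Ohio monolayers, 1 day old, in 2% FCS medium. Compound added as serial half-log dilutions from 100 μM immediately before rhinovirus infection. Activity calculated per Pauwels; IC50 is the mean of at least 3 experiments.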

rhinovirus B5 = experiment: Antiviral activity against Rhinovirus B5 infected in human HeLa cell line assessed as inhibition of virus-induced cytopathic effect measured after 72 hrs by crystal violet uptake assay; format: functional, organism-based
How it was run: as §4, with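 “infection. CPE read at 72 h by crystal violet staining, elution and OD 550/630 nm, with six cell and six virus controls per plate.” for “infection.”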

rhinovirus B14 = experiment: Antiviral activity against Rhinovirus B14 infected in human HeLa cell line assessed as inhibition of virus-induced cytopathic effect measured after 72 hrs by crystal violet uptake assay; format: functional, organism-based; how it was run: as §4
[6] = Mutagenicity in Escherichia coli PQ37 at 10 mg/ml by SOS-chromotest; format: toxicity
[7] = Genotoxicity in Escherichia coli PQ37 assessed as zone of inhibition at 10 mg/ml measured on day 3 by SOS-chromo0test relative to control; format: toxicity; conditions: 72 h, time 3 day
[8] = as §1; conditions: HeLa cells; how it was run: as §2
[9] = Enterovirus B, Nancy, HeLa, 48 h, read-out: IC50
[10] = Enterovirus B, 97927, HeLa, 48 h
[11] = Rhinovirus A, HeLa, 72 h, read-out: IC50
[12] = Rhinovirus B, HeLa, 72 h, read-out: IC50

SMILES	CC50 (HeLa) [nM]	IC50 (Coxsackievirus B3 [1]; [9]) [nM]	IC50 (Coxsackievirus B3 [2]; [10]) [nM]	IC50 (Coxsackievirus B3 [3]; read-out: IC50) [nM]	IC50 (Coxsackievirus B3 [4]) [nM]	IC50 (Coxsackievirus B3 [5]; read-out: IC50) [nM]	IC50 (rhinovirus A2; [11]) [nM]	IC50 (rhinovirus B5; [12]) [nM]	IC50 (rhinovirus B14; [12]) [nM]	IC50 (Coxsackievirus B3 [3])	IC50 (Coxsackievirus B3 [1])	Activity [6]	inhibition zone (IZ) [7] [mm]	IC50 (rhinovirus A2)	IC50 (rhinovirus B5)	IC50 (Coxsackievirus B3 [5])	IC50 (rhinovirus B14)	CC50 at 72 h [8] [nM]	IC50 (Coxsackievirus B3 [2]) [nM]
COc1cc(-c2noc(C(F)(F)F)n2)ccc1OCCCc1cc(C(=O)N(C)C)no1	68000	37800	30	51700	600	1660	1970	3280	40	–	–	–	–	–	–	–	–	–	–
CN(C)C(=O)c1cc(CCCOc2ccc(-c3noc(C(F)(F)F)n3)cc2F)on1	20200	18500	25	–	60	1440	3770	4040	50	Not Active	–	–	–	–	–	–	–	–	–
CCOC(=O)c1cc(CCCOc2c(C)cc(-c3noc(C(F)(F)F)n3)cc2C)on1	17200	–	70	11100	940	20400	–	–	–	–	Not Active	–	–	–	–	–	–	–	–
Cc1cc(-c2noc(C(F)(F)F)n2)cc(C)c1OCCCc1cc(C(=O)N(C)C)no1	13200	–	20	6330	30	1010	120	–	120	–	–	Non-Toxic	0	–	–	–	–	–	–
CN(C)C(=O)c1cc(CCCOc2ccc(-c3noc(C(F)(F)F)n3)cc2)on1	28000	10800	458	27500	20	8110	4610	1740	40	–	–	–	–	–	–	–	–	–	–
CCOC(=O)c1cc(CCCOc2ccc(-c3noc(C(F)(F)F)n3)cc2C)on1	35100	19000	62	–	610	1230	–	–	520	Not Active	–	–	–	Not Active	Not Active	–	–	–	–
Cc1cc(-c2noc(C(F)(F)F)n2)cc(C)c1OCCCc1cc(C(=O)OC(C)C)no1	17900	–	190	–	4090	–	2430	–	430	Not Active	–	–	–	–	–	Not Active	–	–	–
CNC(=O)c1cc(CCCOc2ccc(-c3noc(C(F)(F)F)n3)cc2C(F)(F)F)on1	> 100000	14100	20	–	60	1040	960	–	–	Not Active	–	–	–	–	Not Active	–	Not Active	–	–
CCNC(=O)c1cc(CCCOc2c(C)cc(-c3noc(C(F)(F)F)n3)cc2C)on1	> 100000	–	50	–	480	–	600	–	180	Not Active	–	–	–	–	–	Not Active	–	–	–
COC(=O)c1cc(CCCOc2c(C)cc(-c3noc(C(F)(F)F)n3)cc2C)on1	35400	17900	60	20400	1530	12800	360	–	370	–	–	–	–	–	Not Active	–	–	–	–
Cc1cc(-c2noc(C(F)(F)F)n2)cc(C)c1OCCCc1cc(C(=O)NCc2ccccc2)no1	> 100000	–	1390	–	14400	–	230	–	250	Not Active	–	–	–	–	–	Not Active	–	–	–
Cc1cc(CCCOc2c(C)cc(-c3noc(C(F)(F)F)n3)cc2C)on1 [PLECONARIL]	26200	–	–	–	2050	3970	–	–	–	Not Active	Not Active	–	–	–	Not Active	–	–	–	–
N=C(N)N [GUANIDINE HYDROCHLORIDE]	–	423000	592000	664000	682000	725000	–	–	–	–	–	–	–	–	–	–	–	–	–
CCOC(=O)c1cc(CCCOc2ccc(-c3noc(C(F)(F)F)n3)cn2)on1	–	–	10300	–	–	–	–	–	1990	–	Not Active	–	–	Not Active	Not Active	–	–	> 100000	–
Cc1cc(-c2noc(C(F)(F)F)n2)cc(C)c1OCCCc1cc(C(N)=O)no1	> 100000	–	70	–	1690	–	500	–	220	Not Active	–	–	–	–	–	Not Active	–	–	–
CN(C)C(=O)c1cc(CCCOc2ccc(-c3noc(C(F)(F)F)n3)cc2N)on1	90800	27800	4470	51600	2080	14300	18200	–	330	–	–	–	–	–	Not Active	–	–	–	–
Cc1cc(-c2noc(C(F)(F)F)n2)cc(C)c1OCCCc1cc(-c2ccccc2)no1	> 100000	–	140	–	280	1690	760	–	530	Not Active	–	–	–	–	Not Active	–	–	–	–
CN(C)C(=O)c1cc(CCCOc2ccc(-c3noc(C(F)(F)F)n3)cc2C(F)(F)F)on1	19200	2240	–	7180	160	540	320	–	6760	–	–	Non-Toxic	0	–	Not Active	–	–	–	160
COc1cc(-c2noc(C(F)(F)F)n2)cc([N+](=O)[O-])c1OCCCc1cc(C(=O)N(C)C)no1	25600	14500	365	–	880	840	320	–	200	Not Active	–	–	–	–	Not Active	–	–	–	–
CNC(=O)c1cc(CCCOc2c(C)cc(-c3noc(C(F)(F)F)n3)cc2C)on1	> 100000	–	60	–	370	–	200	–	20	Not Active	–	Non-Toxic	0	–	–	Not Active	–	–	–
CN(C)C(=O)c1cc(CCCOc2ccc(-c3noc(C(F)(F)F)n3)cc2[N+](=O)[O-])on1	22500	1660	3	6460	1	30	670	7630	280	–	–	Non-Toxic	0	–	–	–	–	–	–
